This series in a line: Toxicity liver stage against HepG2, at 10uM. The format is cell-based. Set-up: test concentration 10 uM, cell line HepG2-A16-CD81EGFP. To be noted: human, HepG2-A16-CD81EGFP cells; read-out: INHIBITION
The gist of the method:
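Uninfected HepG2-A16-CD81EGFP cells, 3 × 10^3 per well, 1536-well, plated on prespotted compound at 10 μM final, parasite-free screening media added to match infected plates; puromycin 10 μM positive, DMSO 0.5% negative; run in parallel with 48 h PbLuc assay at 37 °C, 5% CO2; viability by CellTiter-Glo luminescence, normalized to controls.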

Turning to `CC(O)CN1CCN(Cc2coc(-c3cccc(Cl)c3)n2)CC1` (configuration not stated), the cytotoxicity at 10 µM is -4.73%. Turning to `Cc1nn(C)c(N2CCOCC2)c1CNC1CCCCNC1=O` (configuration not stated), the cytotoxicity at 10 µM amounted to 5.84%. Regarding `Cc1nc(CC(=O)N2CCN(C(C)c3ccccc3F)CC2)cs1` (configuration not stated), the cytotoxicity at 10 µM is 2.58%.

Turning to `c1cc2nccc(CC3CCCN(Cc4ncc[nH]4)CC3)c2cn1` (configuration not stated), the cytotoxicity at 10 µM is -2.06%.

For the compound `COCCCN(C(=O)c1ccc(-n2ccnc2)cc1)C1CCN(C)CC1`, the cytotoxicity at 10 µM is -15.8%. With `CN(C)C(=O)c1ccc(CNc2c(Cl)cccc2C#N)cc1` the figure was -50.6%; with `COc1cc2c(cc1CNC(=O)Cc1ccc(C)nc1)OC(C)C2` (configuration not stated), -6.47%; with `Cn1ncc(NC(=O)Cn2ccc(-c3cccc(F)c3)n2)n1`, 1.73%. Consider `O=C(C1NCCc2[nH]cnc21)N1CCC2(C=Cc3ccccc32)CC1` (configuration not stated), for which the cytotoxicity at 10 µM is 5.19%. On to `OC1CCN(c2ccccc2NCc2nc(-c3ccoc3)no2)CC1`, for which the cytotoxicity at 10 µM is 14.5%. In the case of `CCOC(C)c1noc(CN2CCN(Cc3cccc(F)c3)CC2)n1` (configuration not stated), the cytotoxicity at 10 µM is 7.66%. With `COc1c(C(=O)NCc2cnn(C)c2C)nnn1Cc1ccccc1`, the cytotoxicity at 10 µM was -11.3%. On to `Cc1oc(-c2cccc(F)c2F)nc1CN(C)CCO`, for which the cytotoxicity at 10 µM was -9.49%.

For the compound `CS(=O)(=O)CCN1CCSCC1c1ccc(Cl)cc1` (configuration not stated), the cytotoxicity at 10 µM was -24.3%. The figure for `CC(C)[C@@H]1CN(S(=O)(=O)Cc2ccccc2)C[C@H]1NS(=O)(=O)N(C)C` is -0.625%.

Turning to `CCC[C@H]1CN(CCS(C)(=O)=O)C[C@@H]1NC(=O)c1ccccn1`, the cytotoxicity at 10 µM turned out to be 1.13%.

Consider `O=C(c1ncccn1)N1C[C@H]2CCC[C@@]2(COc2ccccn2)C1`, for which the cytotoxicity at 10 µM turned out to be 5.29%.

Take `c1ccc(-n2cc(CNC3CCc4ncnn4C3)cn2)cc1` (configuration not stated): the cytotoxicity at 10 µM is -26.6%. As to `COc1ccc(F)c(-c2cc(C(=O)NC3CC3)ccn2)c1`, the cytotoxicity at 10 µM was -1.36%. Consider `COC(=O)c1ccc(N2CCN(Cc3csc(C)n3)CC2)nn1`, for which the cytotoxicity at 10 µM was -1.7%.

Consider `CC(C)Cc1cc(C(=O)NCC(O)c2ccc(F)cc2)n(C)n1` (configuration not stated), for which the cytotoxicity at 10 µM is -2.96%. As for `CCC(C)NC(=O)c1ccc(NC(=O)CCCn2cncn2)c(C)c1` (configuration not stated), the cytotoxicity at 10 µM is -10.7%.

For the compound `CCn1cc2c(n1)CN(CC1CC1)CC2COCC1CC1` (configuration not stated), the cytotoxicity at 10 µM is -1.26%. Turning to `Cc1ccsc1CNC(=O)N1CCC(Cc2cnn(C)c2)C1` (configuration not stated), the cytotoxicity at 10 µM is -6.6%.

As for `Cc1cc(=O)[nH]c(-n2nc(C)c(CCC(=O)NCC(C)C)c2C)n1`, the cytotoxicity at 10 µM was 2.28%. In the case of `O=C(Cc1cccs1)N1C[C@H]2CN(CC3CCCO3)CC[C@H]2C1` (some centres not stated), the cytotoxicity at 10 µM was determined as 4.96%. Take `Cc1ncc(-c2ccnc(N3CCN(C)CC3)n2)c(-c2cccnc2)n1`: the cytotoxicity at 10 µM is 4.36%. Consider `COCCC(Cc1cccc(Br)c1)C(=O)NCC(N)=O` (configuration not stated), for which the cytotoxicity at 10 µM was determined as 9.74%.

Consider `NC1(CNC(=O)c2cc3ccccc3[nH]2)CCCC1`, for which the cytotoxicity at 10 µM was determined as 15.5%.

Take `CC1CCc2nn(CCNC(=O)Cc3ccc(F)cc3)c(=O)cc2C1` (configuration not stated): the cytotoxicity at 10 µM stood at 7.61%. As to `COCC1CN(Cc2ccccn2)Cc2cn(C)nc21` (configuration not stated), the cytotoxicity at 10 µM was -78.6%. For `Cc1cc(C)c2nc(CNC3CCNC3=O)cc(O)c2c1` (configuration not stated), the cytotoxicity at 10 µM stood at 5.92%. `Cc1noc([C@@H]2C[C@H]3CN(Cc4scnc4C)C[C@H]3O2)n1`: the cytotoxicity at 10 µM is -136%. On to `O=C(c1cc(F)ccc1O)N1CCN(C2CCOCC2)CC1`, for which the cytotoxicity at 10 µM was -4.9%. As for `COCc1n[nH]c2c1CN(Cc1cccs1)C2`, the cytotoxicity at 10 µM came to 3.3%. As for `O=C(CCCc1ccccc1)N1CCCC(n2cncn2)C1` (configuration not stated), the cytotoxicity at 10 µM was -18.3%. For the compound `CC(=O)N1C[C@@H]2C(=O)N(C)C3(CCN(C(=O)C(C)C)CC3)[C@@H]2C1`, the cytotoxicity at 10 µM was 0.434%. Regarding `Cc1cccc2cc(CN3CCCN4CCC[C@H]4C3)c(=O)[nH]c12`, the cytotoxicity at 10 µM stood at 2.67%.

For the compound `CS(=O)(=O)N1CCN(Cc2csc(-c3ncccn3)n2)CC1`, the cytotoxicity at 10 µM was -4.71%.

As to `Cc1cnn(CC2CCCN2C(=O)c2ccc3[nH]c(=O)[nH]c3c2)c1` (configuration not stated), the cytotoxicity at 10 µM is -3.98%. As for `O=C(c1nccc2ccccc12)N(Cc1ccco1)CC1CCCO1` (configuration not stated), the cytotoxicity at 10 µM is -6.25%.

For `Cn1nc(CN2CCCCC2)c2c1CN(C(=O)c1cccc(Cl)c1)C2`, the cytotoxicity at 10 µM is -1.35%. Regarding `CC(C)CC(C)N(C)Cc1nnc(-c2ccco2)o1` (configuration not stated), the cytotoxicity at 10 µM came to 6.07%.

Take `Cc1nnsc1C(=O)N1CC[C@H](c2ccccc2)[C@@H]2[C@H]1CCCCN2C`: the cytotoxicity at 10 µM was -17.6%. As for `CCc1cnc(N2C[C@H](OCc3csc(C)n3)[C@H]3COC[C@H]32)nc1`, the cytotoxicity at 10 µM was -2.51%. `OC(CNCc1nnc2ccccn12)c1ccc2c(c1)OCCCO2` (configuration not stated): the cytotoxicity at 10 µM is 2.93%. Consider `CC(C)CCNC(=O)C(c1cccc(F)c1)N(C)C` (configuration not stated), for which the cytotoxicity at 10 µM was -5.77%.

As for `CSCc1cccc(S(=O)(=O)N2CCCCCC2)c1`, the cytotoxicity at 10 µM was 6.91%.

On to `Cn1cc(CN2CCc3nc4ccccc4c(=O)n3CC2)cn1`, for which the cytotoxicity at 10 µM is -1.57%. On to `COc1ccc(OC)c([C@@H]2N[C@H](c3nccs3)Cc3ccsc32)c1`, for which the cytotoxicity at 10 µM was found to be 12.6%.

As for `CCS(=O)(=O)N1Cc2nnn(C)c2C(COCCN(C)C)C1` (configuration not stated), the cytotoxicity at 10 µM turned out to be 1.55%. As for `Cc1nn(C)c2c(NCc3ccncc3)nc(C3CC3)nc12`, the cytotoxicity at 10 µM was -4.17%. Consider `COc1ccccc1CNC(=O)c1[nH]ncc1Cl`, for which the cytotoxicity at 10 µM was 1.72%. For `CCc1nnc2n1CCN(CC(=O)Nc1sccc1C#N)C2`, the cytotoxicity at 10 µM is -7.67%. On to `O=C(Cc1cccnc1)N1CCC(c2nnc(-c3ccccn3)o2)CC1`, for which the cytotoxicity at 10 µM amounted to 0.91%. As for `COc1ccc(F)cc1CN1CCCC1Cn1nc(C)nc1C` (configuration not stated), the cytotoxicity at 10 µM was -2.41%. With `COc1ccc(C(=O)N2C[C@@H](C)[C@@](C)(O)C2)cc1N1CCOCC1` the figure was 11.3%; with `N#Cc1cccnc1Oc1cc(F)c(CN2CCCC2)c(Cl)c1`, -13.9%. `Cn1ccc2cc(CC3COCCN(C(=O)c4ccccn4)C3)ccc21` (configuration not stated): the cytotoxicity at 10 µM stood at 4.57%. `Cc1cccc(OCC(=O)N(C)C2CCN(CC3CCOC3)CC2)c1` (configuration not stated): the cytotoxicity at 10 µM was -6.22%. `CC(C)NC(=O)N1CCN2C(=O)OC[C@H]2C1`: the cytotoxicity at 10 µM amounted to 4.62%.

With `O=C(CN1CC(n2cccn2)C1)NCC1(c2ccccc2)CCC1`, the cytotoxicity at 10 µM is -3.14%. As to `CCCc1nnc(N2CC[C@@](O)(C3CCOCC3)[C@H](C)C2)s1`, the cytotoxicity at 10 µM came to 8.26%.

Turning to `Cn1cnc2c1CCN(CC(O)c1ccc3c(c1)OCCO3)C2` (configuration not stated), the cytotoxicity at 10 µM is -13.7%. On to `CS(=O)(=O)c1cn[nH]c1C1CCCCN1C(=O)Cc1cccnc1` (configuration not stated), for which the cytotoxicity at 10 µM was -30.7%. For `CC(O)CN1CCN(C(=O)c2ccc(N3CCCC3)nn2)CC1` (configuration not stated), the cytotoxicity at 10 µM is -17.3%. Consider `CN(C)S(=O)(=O)Nc1ccc(Oc2ccc3c(c2)OCO3)cc1`, for which the cytotoxicity at 10 µM was found to be 1.43%. Regarding `CC(=O)c1c(N(C)C)ccnc1C(F)(F)F`, the cytotoxicity at 10 µM worked out at 1.1%. For `CSCCC(NC(=O)c1ccco1)C(=O)N(C)Cc1ccsc1` (configuration not stated), the cytotoxicity at 10 µM was -0.0681%. The figure for `Cc1cc(NCCCNc2cccnc2)n2nc(C)c(C)c2n1` is 2.35%; for `CC(=O)NCCNC(=O)c1cc(C)ccc1SC1CCCC1` it is -41.5%; for `Cc1cccc2c1nc1n2[C@@H](CNC(=O)c2cnccn2)COC1` it is 6.54%. Take `Cc1cnc(CN2CCOC(Cn3nc(C)nc3C)C2)cn1` (configuration not stated): the cytotoxicity at 10 µM came to 1.46%. Turning to `CCOc1ccc(CN2CCC3(CC2)CNC(=O)C3)cn1`, the cytotoxicity at 10 µM stood at 0.987%. For the compound `CC[C@H](C)Nc1nccc(-c2cnc3sc(C)cn3c2=O)n1`, the cytotoxicity at 10 µM was -6.02%.

As to `CCC(C)(NCc1cccc(NC(C)=O)c1)c1nc(C)cs1` (configuration not stated), the cytotoxicity at 10 µM is -2.27%. Turning to `CCc1nc(CNC2CCN(S(C)(=O)=O)CC2)cs1`, the cytotoxicity at 10 µM stood at 0.684%.

As for `O=C1CC2(CCN(Cc3cccs3)C2)CN1c1cccc(F)c1` (configuration not stated), the cytotoxicity at 10 µM is -148%. On to `Cc1c(C(=O)N2CCCC(n3cncn3)C2)cnn1C` (configuration not stated), for which the cytotoxicity at 10 µM was -9.84%. Regarding `COC1CCN(C(=O)Cn2ccc3ccccc32)CC1`, the cytotoxicity at 10 µM is -12.7%.

On to `Cc1nnsc1C(=O)N1CC(c2nc3ccccc3[nH]2)C1`, for which the cytotoxicity at 10 µM stood at 4.17%. Regarding `CC(NCc1ccnc(OC2CCC2)c1)c1cnn(C)c1` (configuration not stated), the cytotoxicity at 10 µM is 5.64%.

With `CN(C)CCNC(=O)c1ccn(-c2ccc3ccccn23)n1`, the cytotoxicity at 10 µM was -0.0395%. In the case of `CN(Cc1ccc2c(c1)OCO2)Cc1nc(Cc2ccccc2)no1`, the cytotoxicity at 10 µM is -2.59%.

In the case of `Cc1cc(C)n(-c2cccc(C(=O)Nc3n[nH]c(C4CCCO4)n3)c2)n1` (configuration not stated), the cytotoxicity at 10 µM is -4.44%. With `CNC(=O)c1cn2cc(-c3cccc(Cl)c3)n(CC=C(C)C)c(=O)c2n1` the figure was -52.8%; with `CCSc1ccccc1C(=O)NCCn1nc(-n2cncn2)ccc1=O`, -5.65%. Regarding `CC(C)c1ccc(CNC(C)c2ccc(S(C)(=O)=O)cc2)cc1` (configuration not stated), the cytotoxicity at 10 µM came to 13.9%.

Consider `CN1CCC(NC(=O)c2cc(C3CCCCC3)nc3ccccc23)CC1`, for which the cytotoxicity at 10 µM was -1.25%. In the case of `O=C(Cc1cccc(F)c1)N1CCc2ncnc(NC3CCC3)c2CC1`, the cytotoxicity at 10 µM is -105%. In the case of `CC(=O)N1CCc2nc(-c3ccccc3)nc(NC(C)C)c2CC1`, the cytotoxicity at 10 µM is -119%. Regarding `COc1c(CNC(c2cccc(F)c2)c2nccn2C)c(C)nn1C` (configuration not stated), the cytotoxicity at 10 µM is -9.19%. As to `O=c1cc(-c2ccccc2)nc2n1CCCCC2`, the cytotoxicity at 10 µM worked out at 1.36%. As for `Cc1nc(C(C)(C)NCc2ncc(C3CC3)o2)sc1C`, the cytotoxicity at 10 µM came to 3.57%.

For `CCOc1ccccc1C(C(=O)O)N(C)Cc1cc(C)[nH]n1` (configuration not stated), the cytotoxicity at 10 µM was determined as 9.34%.

`COc1ccccc1NC(=O)NCc1nnc(SC)n1C`: the cytotoxicity at 10 µM is -0.145%.

Regarding `O=C(CN1CCc2cncnc2C1)NCCOc1cccc(Cl)c1`, the cytotoxicity at 10 µM was -6.88%.
